# Results published in PMC7341950 (Nature chemistry, 2019).
# Peptide text beside a SMILES is read from it. * marks the point of attachment. Cbz = O=C(OCc1ccccc1)*
# System: HeLa cells
# Assay: Radiolabel pulse-chase of cellular protein breakdown
# Assay type: cell-based, human
# Details: 35S-Met/35S-Cys label, 4 hr chase
# How it was run: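 Cellular proteins were metabolically labeled with ³⁵S-Met and ³⁵S-Cys, then chased in unlabeled ("cold") medium. During the chase, cells were left untreated or given DMSO, test compound, or the proteasome inhibitor MG132 as a reference. Compounds were tested at more than one concentration to follow degradation across doses. Bars show mean values.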
structure (smiles),measurement,value
CC(C)C[C@@H](C=O)NC(=O)[C@H](CC(C)C)NC(=O)[C@H](CC(C)C)NC(=O)OCc1ccccc1 [MG132] (Cbz-Leu-Leu-Leu-aldehyde),cellular protein breakdown,inhibit
